Data published in ChEMBL document CHEMBL1121847, “Synthesis of thyrotropin-releasing hormone analogues with selective central nervous system effects” (J Med Chem, 1981).

How the values were obtained:
[1] = Acid dissociation constant was measured; type: ADME
Rattus norvegicus [2] = species on record: Rattus norvegicus; test: CNS activity was measured by the ability to restore the anticonvulsant effect of methazolamide in reserpine treated rats; type: functional; design: unit not given beside the values
Procedure, shortened: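 Rats pretreated with reserpine received varying doses of analogue, and the read-out was restoration of methazolamide's anticonvulsant activity. Potency is expressed relative to TRH.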

Rattus norvegicus [3] = test: Compound was evaluated in vivo for its ability to stimulate release of [125I]-labeled T3 and T4 after administration of varying doses; type: functional
Procedure, shortened: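 Varying doses of analogue were given in vivo, with ¹²⁵I-labeled T₃ and T₄ measured afterwards. Potency is expressed relative to TRH.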

Row | Structure (SMILES) | pKa [1] | CNS activity (Rattus norvegicus [2]) | Hormonal activity (Rattus norvegicus [3])
1 | NC(=O)[C@@H]1CCCN1C(=O)[C@H](Cc1c[nH]cn1)NC(=O)[C@@H]1CCCC(=O)N1 | 6.18 | 4 | 1
2 | NC(=O)[C@@H]1CSCN1C(=O)[C@H](Cc1c[nH]cn1)NC(=O)[C@@H]1CCCC(=O)N1 [listing 1 of 2 here] | 6.1 | – | –
3 | NC(=O)[C@@H]1CSCN1C(=O)[C@H](Cc1c[nH]cn1)NC(=O)[C@@H]1CCCC(=O)N1 [listing 2 of 2 here] | – | 35 | 1
4 | COC(=O)[C@@H]1CCCCN1C(=O)[C@H](Cc1c[nH]cn1)NC(=O)[C@@H]1CCC(=O)N1 [listing 1 of 2 here] | 6.18 | – | –
5 | COC(=O)[C@@H]1CCCCN1C(=O)[C@H](Cc1c[nH]cn1)NC(=O)[C@@H]1CCC(=O)N1 [listing 2 of 2 here] | – | 1 | 0.2
6 | COC(=O)[C@@H]1CCCCN1C(=O)[C@H](Cc1c[nH]cn1)NC(=O)[C@@H]1CCCC(=O)N1 | – | 0.9 | 0.02
